# Measurements reported in ChEMBL document CHEMBL1154046, “Synthesis of some urea and thiourea derivatives of 3-phenyl/ethyl-2-thioxo-2,3-dihydrothiazolo[4,5-d]pyrimidine and their antagonistic effects on haloperidol-induced catalepsy and oxidative stress in mice” (2009).
# Columns and labels:
# Type in all cases: functional
# Conditions in all cases: route intraperitoneal, in the assay text read “ip” for “po”
# Mus musculus [1] = test: Inhibition of haloperidol-induced catalepsy in Swiss albino mouse assessed as time elapsed until release of forepaw from bar at 100 mg/kg, […] 30 min prior to haloperidol challenge measured after 150 mins by bar test
# Summary of the method: (§1)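 Adult male pathogen-free Swiss albino mice (18–25 g), n = 5 per group, each used once. Compounds at 100 mg/kg i.p. were given as a suspension in 0.5% gum acacia 30 min before haloperidol 5 mg/kg i.p. Forepaws were placed on a horizontal bar 9 cm high, and descent time was recorded every 30 min for 3 h. Testing ran at 23 ± 1 °C under 20 lux. Values are mean ± S.E.M.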
# Mus musculus [2] = test: Inhibition of haloperidol-induced catalepsy in Swiss albino mouse assessed as time elapsed until release of forepaw from bar at 100 mg/kg, […] 30 min prior to haloperidol challenge measured after 90 mins by bar test; summary of the method: as §1
# Mus musculus [3] = test: Inhibition of haloperidol-induced catalepsy in Swiss albino mouse assessed as time elapsed until release of forepaw from bar at 100 mg/kg, […] 30 min prior to haloperidol challenge measured after 120 mins by bar test; summary of the method: as §1
# Mus musculus [4] = test: Inhibition of haloperidol-induced catalepsy in Swiss albino mouse at 100 mg/kg, […] 30 min prior to haloperidol challenge by bar test relative to haloperidol control
# Summary of the method: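 Mice received compound at 100 mg/kg i.p. (in 0.5% gum acacia) 30 min before haloperidol 5 mg/kg i.p., n = 5. The bar test was run every 30 min over 3 h, and descent times were summed as CDT [3 h]. Haloperidol CDT minus vehicle CDT was set as 100% catalepsy, and % inhibition was calculated against it.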
# Mus musculus [5] = test: Inhibition of haloperidol-induced catalepsy in Swiss albino mouse assessed as time elapsed until release of forepaw from bar at 100 mg/kg, […] 30 min prior to haloperidol challenge measured after 30 mins by bar test; summary of the method: as §1
# Mus musculus [6] = test: Inhibition of haloperidol-induced catalepsy in Swiss albino mouse assessed as time elapsed until release of forepaw from bar at 100 mg/kg, […] 30 min prior to haloperidol challenge measured after 60 mins by bar test; summary of the method: as §1
# Mus musculus [7] = test: Inhibition of haloperidol-induced catalepsy in Swiss albino mouse assessed as time elapsed until release of forepaw from bar at 100 mg/kg, […] 30 min prior to haloperidol challenge measured after 180 mins by bar test; summary of the method: as §1
Compound,Time to forepaw release from bar (Mus musculus [1]),catalepsy descent time (Mus musculus [2]),catalepsy descent time (Mus musculus [3]),inhibition (INH) (Mus musculus [4]),descent time (Mus musculus [5]),Catalepsy time (forepaw descent time) (Mus musculus [6]),Catalepsy duration (time to release forepaw from bar) (Mus musculus [7])
O=C(Nc1ccccc1[N+](=O)[O-])Nc1ncnc2c1sc(=S)n2-c1ccccc1,2.93 min,2.02 min,2.25 min,44.8%,0.917 min,1.05 min,2.95 min
CCn1c(=S)sc2c(NC(=O)Nc3ccc(OC)cc3)ncnc21,2.3 min,1.9 min,2.02 min,43.3%,1.28 min,1.85 min,2.38 min
N[C@@H](Cc1ccc(O)c(O)c1)C(=O)O [LEVODOPA],1.42 min,1.43 min,1.47 min,25.1%,0.317 min,0.633 min,1.8 min
O=C(CCCN1CCC(O)(c2ccc(Cl)cc2)CC1)c1ccc(F)cc1 [HALOPERIDOL],5 min,4.55 min,5 min,,3.05 min,3.73 min,5 min
CCn1c(=S)sc2c(NC(=O)Nc3ccccc3)ncnc21,2.22 min,2.12 min,2.4 min,47.8%,0.817 min,2.03 min,3.32 min
CCn1c(=S)sc2c(NC(=O)Nc3ccc(F)cc3)ncnc21,3.12 min,1.88 min,3.07 min,55.1%,1.1 min,1.65 min,3.95 min
CCn1c(=S)sc2c(NC(=O)Nc3ccc([N+](=O)[O-])cc3)ncnc21,3.5 min,3.23 min,3.53 min,68.1%,1.67 min,2.33 min,3.85 min
O=[N+]([O-])c1ccccc1NC(=S)Nc1ncnc2c1sc(=S)n2-c1ccccc1,3.9 min,1.15 min,1.55 min,45.4%,0.7 min,1.15 min,3.87 min
O=C(Nc1ccccc1)Nc1ncnc2c1sc(=S)n2-c1ccccc1,3.33 min,1.63 min,2.23 min,49.5%,0.75 min,2.13 min,3.25 min
Fc1ccccc1NC(=S)Nc1ncnc2c1sc(=S)n2-c1ccccc1,3.47 min,2.37 min,2.67 min,58.8%,1.3 min,1.65 min,4.28 min
COc1ccc(NC(=O)Nc2ncnc3c2sc(=S)n3-c2ccccc2)cc1,2.08 min,1.67 min,2.25 min,39%,0.95 min,1.53 min,2.15 min
CCn1c(=S)sc2c(NC(=O)Nc3ccccc3F)ncnc21,3.1 min,2.3 min,2.88 min,53.4%,1.12 min,1.98 min,2.95 min
CCn1c(=S)sc2c(NC(=S)Nc3ccccc3)ncnc21,2.87 min,2.32 min,2.33 min,50.1%,1.22 min,1.92 min,2.85 min
S=C(Nc1ccccc1)Nc1ncnc2c1sc(=S)n2-c1ccccc1,3.6 min,1.25 min,3.2 min,51%,1.1 min,0.967 min,3.62 min
O=C(Nc1ccc([N+](=O)[O-])cc1)Nc1ncnc2c1sc(=S)n2-c1ccccc1,3.18 min,1.98 min,2.08 min,49.7%,0.883 min,1.32 min,3.93 min
CCn1c(=S)sc2c(NC(=O)Nc3ccccc3Cl)ncnc21,3.27 min,2.18 min,2.62 min,58.4%,2.12 min,2.3 min,3.15 min
CCn1c(=S)sc2c(NC(=O)Nc3ccccc3[N+](=O)[O-])ncnc21,3.75 min,3.48 min,3.3 min,70.9%,1.7 min,2.8 min,3.8 min
S=C(Nc1ccccc1Cl)Nc1ncnc2c1sc(=S)n2-c1ccccc1,4.02 min,3.08 min,2.63 min,62.6%,1.07 min,1.93 min,3.97 min
COc1ccc(NC(=S)Nc2ncnc3c2sc(=S)n3-c2ccccc2)cc1,2.87 min,1.72 min,2.63 min,43.1%,1.17 min,1.1 min,2.22 min
O=C(Nc1ccc(Cl)cc1)Nc1ncnc2c1sc(=S)n2-c1ccccc1,3.43 min,2.32 min,3.42 min,65.3%,1.27 min,2.95 min,4.03 min
O=[N+]([O-])c1ccc(NC(=S)Nc2ncnc3c2sc(=S)n3-c2ccccc2)cc1,2.68 min,2.18 min,2.45 min,47.5%,0.967 min,1.88 min,2.65 min
O=C(Nc1ccccc1F)Nc1ncnc2c1sc(=S)n2-c1ccccc1,2.53 min,2.77 min,2.35 min,51.2%,1.38 min,2.1 min,2.63 min
